Tests used:
Format in all cases: functional
Aedes aegypti = experiment: Insecticidal activity against Aedes aegypti
Summary of the method: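 Mosquito larvae were exposed to test compounds and killing was scored. Activity is reported as the LD90 in ng/mL.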

Lucilia sericata = experiment: Insecticidal activity against Lucilia sericata
Summary of the method: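 Blowfly larvae were exposed to test compounds and killing was scored. Activity is reported as the LD90 in ng/mL.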

Ctenocephalides felis = experiment: Insecticidal activity against Ctenocephalides felis

Row | Compound | LD90 (Aedes aegypti) | LD90 (Lucilia sericata) | LD90 (Ctenocephalides felis)
1 | C=C(C)[C@H]1C(=O)c2c3c(cc4c5c(n1c24)[C@@]1(C)C(CC[C@H]2[C@](C)(/C=C/C=C(\C)C(=O)O)[C@@H](O)CC[C@@]21C)C5)C1=CC(C)(C)OC(C)(C)C1[C@@H]3O (stereo not given in full) [NOD ACID A] | 500 ng/mL | 300 ng/mL | 1 µg/mL
2 | C=C(C)[C@H]1C(=O)c2c3c(cc4c5c(n1c24)[C@@]1(C)[C@@H](CC[C@@H]2[C@]1(C)CC[C@]1(O)O[C@H](/C=C(\C)C(=O)O)C[C@@]21C)C5)C1=CC(C)(C)OC(C)(C)[C@H]1[C@@H]3O [NODULISPORIC ACID A1] | 200 ng/mL | 300 ng/mL | 5 µg/mL
3 | CC(C)=CCc1c2c(cc3c4c([nH]c13)[C@@]1(C)[C@@H](CC[C@@H]3[C@]1(C)CC[C@]1(O)O[C@H]([C@H](O)[C@H](C)C(=O)[O-])C[C@@]31C)C4)C1=CC(C)(C)OC(C)(C)[C@H]1[C@@H]2O.[Na+] | – | – | >100 µg/mL
4 | C=C(C)[C@H]1C(=O)c2c3c(cc4c5c(n1c24)[C@@]1(C)[C@@H](CC[C@@H]2[C@]1(C)CC[C@]1(O)O[C@H](C(O)C(C)C(=O)O)C[C@@]21C)C5)C1=CC(C)(C)OC(C)(C)[C@H]1[C@@H]3O (stereo not given in full) [NODULISPORIC ACID A2] | 800 ng/mL | 600 ng/mL | 10 µg/mL
5 | IVERMECTIN | 5 ng/mL | 40 ng/mL | 10 µg/mL
6 | CC(C)=CCc1c2c(cc3c4c([nH]c13)[C@@]1(C)[C@@H](CC[C@H]3[C@](C)(/C=C/C=C(\C)C(=O)[O-])[C@@H](O)CC[C@@]31C)C4)C1=CC(C)(C)OC(C)(C)[C@H]1[C@@H]2O.[Na+] [NODULISPORIC ACID C SODIUM] | 10000 ng/mL | 10500 ng/mL | 10 µg/mL
7 | CN1C(=O)[C@]23C[C@H]4C(C)(C)[C@@]5(C[C@@]41CN2CC[C@@]3(C)O)C(=O)Nc1cc2c(cc15)OC(C)(C)C=CO2 [PARAHERQUAMIDE] | 50000 ng/mL | 50000 ng/mL | >100 µg/mL
8 | CC(C)=CCc1c2c(cc3c4c([nH]c13)[C@@]1(C)[C@@H](CC[C@@H]3[C@]1(C)CC[C@]1(O)O[C@H](/C=C(\C)C(=O)[O-])C[C@@]31C)C4)C1=CC(C)(C)OC(C)(C)[C@H]1[C@@H]2O.[Na+] [NODULISPORIC ACID C1] | – | – | >100 µg/mL

— ChEMBL document CHEMBL1159336, “Nodulisporic acids C, C1, and C2: a series of D-ring-opened nodulisporic acids from the fungus Nodulisporium sp” (2003)
